Screening results: PubChem BioAssay, several laboratories
TNAP act hi DEA = TNAP activators at high phosphate acceptor level, primary screen, biochemical, luminescence, uHTS; Alkaline phosphatase, tissue-nonspecific isozyme (Homo sapiens), P05186; purified TNAP, CDP-star luminescence, 1 M DEA, 30 min; stronger effect = higher value; 0 = EDTA background, 1 = DMSO-only activity; 200,000 tested, under 10 active; AID 1136, 2008; activation factor at 20 µM;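 active means activation factor at least 2 at 20 µM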
Target sequence (P05186 whole entry, looked up): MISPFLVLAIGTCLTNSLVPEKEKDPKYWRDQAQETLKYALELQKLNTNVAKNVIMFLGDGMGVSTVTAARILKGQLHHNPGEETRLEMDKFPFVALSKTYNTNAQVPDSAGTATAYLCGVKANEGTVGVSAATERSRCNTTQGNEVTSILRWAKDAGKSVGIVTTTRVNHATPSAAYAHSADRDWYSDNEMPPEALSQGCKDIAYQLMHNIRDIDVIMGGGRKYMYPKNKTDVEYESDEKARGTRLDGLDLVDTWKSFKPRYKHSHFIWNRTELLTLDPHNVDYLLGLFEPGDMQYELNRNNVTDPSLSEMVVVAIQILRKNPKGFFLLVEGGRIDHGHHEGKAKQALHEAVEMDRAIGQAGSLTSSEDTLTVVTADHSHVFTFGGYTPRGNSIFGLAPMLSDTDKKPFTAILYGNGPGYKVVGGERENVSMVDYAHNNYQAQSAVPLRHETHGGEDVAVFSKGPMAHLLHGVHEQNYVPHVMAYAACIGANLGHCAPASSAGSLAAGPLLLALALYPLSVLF
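Test system – human TNAP · Doses – 20 µM single point · Incubation – 30 min, room temperature · Signal – luminescent substrate turnover signal · Read-out basis – activation factor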
TNAP inh hiacc = human TNAP enzyme inhibitors, primary screen, biochemical, luminescent, high phosphate acceptor level, uHTS; hit rate 0.03% among 200,000; purified TNAP, CDP-star luminescence, 1 M DEA; AID 1135, 2008; Alkaline phosphatase, tissue-nonspecific isozyme (Homo sapiens), P05186; inhibition, % at 20 µM;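 active means over 50% inhibition of tissue-nonspecific alkaline phosphatase at 20 µM in the single-dose screen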
Arbovirus inh = antivirals against arbovirus infection, primary screen, cell-based, full library, 10K replicate subset; inhibition, % at 10 µM; hit rate 0.37% among 200,000; arbovirus infection cell-based antiviral screen; in the data active means inhibition above about 30%
WT yeast gro inh = growth inhibition of WT strain, primary screen, mitochondrial fusion inhibitor project, WT and mutant strains, chemical genetic; inhibition, % at 10 µM; mitochondrial fusion phenotypic screen; hit rate 2.1% among 190,000; in the data active means inhibition above about 58%; tested in S. cerevisiae
TNAP inh noacc = human TNAP enzyme inhibitors, primary screen, biochemical, luminescent, no phosphate acceptor, uHTS. purified TNAP, CDP-star luminescence, 30 min. inhibition, % at 20 µM. Alkaline phosphatase, tissue-nonspecific isozyme (Homo sapiens), P05186. hit rate 0.26% among 200,000;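 active means tissue-nonspecific alkaline phosphatase inhibition above about 50% at 20 µM in the single-dose screen, limit read from the data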
Of the large screens only hits and unclear results are named; the others gave an inactive call; ! = not confirmed by another sample. Compounds with a hit are over-represented: about 2.6% of the library has one in this group of screens.

COc1ccccc1C(=O)n1nc(-c2ccccc2)nc1NCc1ccco1	WT yeast gro inh 83
CCOC(=O)C(=NCCCN1CCOCC1)NNc1cccc(C(F)(F)F)c1	none
Cc1ccc2nc(N(CCN(C)C)C(=O)c3cc(Cl)sc3Cl)sc2c1	none
CCn1c(-c2cc(-c3ccc(C)c(C)c3)nc3ccccc23)n[nH]c1=S	WT yeast gro inh 58
Cc1ccc(C(C)C)c(OC(=O)/C=C/c2ccccc2)c1	WT yeast gro inh 79
CN1N=C(c2ccc(Cl)cc2)CC(c2ccc(Cl)cc2)C1=O (stereo not given)	WT yeast gro inh 65
CCSC1=NSC2=NC(=O)/C(=C\c3coc4ccccc4c3=O)C(=N)N12	Arbovirus inh 31
C#CCNC(=O)C1=C[C@H](c2cn(C(C)=O)c3ccccc23)C[C@H](OCc2ccc(CO)cc2)O1	Arbovirus inh 31
CC(=O)c1sc(N/N=C\c2ccccc2O)nc1C	none
CCC(=O)N1CCN(c2ccccc2NC(=O)COc2cc(C)ccc2C(C)C)CC1	WT yeast gro inh 67
COC(=O)c1c(NC(=O)CN2CCC3(O)CCCCC3C2c2ccc(OC)cc2OC)sc(C)c1C (stereo not given)	WT yeast gro inh 59
CCn1nc(C)c(NC(=O)c2ccc(Cl)cc2)c1C	none
Cc1cccc(NC(=S)NC2CCCCC2)n1	WT yeast gro inh 68
CC1CCCN(c2ccc([N+](=O)[O-])cc2C(=O)c2ccccc2)C1 (stereo not given)	none
CC(NC(=S)Nc1ccc(Cl)cc1)C(c1ccccc1)N1CCOCC1 (stereo not given)	none
COC(=O)c1ccccc1NC1=C/C(=N\S(=O)(=O)c2cccs2)c2ccccc2C1=O	WT yeast gro inh 62
Cc1cccc2nc(-c3ccccc3)nc(N3CCC(O)(c4ccc(Cl)cc4)CC3)c12	WT yeast gro inh 68
CC(C)CC1=NN2C(=N)/C(=C\c3coc4ccccc4c3=O)C(=O)N=C2S1	Arbovirus inh 41
COc1ccc(CCn2nnnc2C(CC(C)C)N2CCC(C(N)=O)CC2)cc1OC (stereo not given)	none
CC(=O)Nc1ccc(OCC(O)Cn2c3ccccc3c3ccccc32)cc1 (stereo not given)	none
O=C(NC1CCS(=O)(=O)C1)c1ccc(-c2ccc(Br)cc2)o1 (stereo not given)	WT yeast gro inh 82
COc1ccc(NC(=O)c2oc3ccccc3c2NC(=O)COc2ccccc2OC)c(OC)c1	WT yeast gro inh 64
C(=N\N1CCN(C2c3ccccc3-c3ccccc32)CC1)/c1ccncc1	WT yeast gro inh 68.1
COc1ccc(C[C@H]2COC(=O)[C@@H]2Cc2ccc(OC3OC(CO)C(O)C(O)C3O)c(OC)c2)cc1OC (stereo not given in full)	none
O=C(Nc1ccccc1)OC1CC2CC1C1CCCC21 (stereo not given)	WT yeast gro inh 80
CCOC(=O)C1CCCN(c2c(C(=O)c3ccccc3)cnc3ccccc23)C1 (stereo not given)	WT yeast gro inh 59
CCOC(=O)c1cnc(SC)nc1Sc1ccccc1	none
Cc1cccc(NC(=S)NC2CCCC2)n1	WT yeast gro inh 72
N#Cc1c(NC(=O)CSc2nnc(-c3ccccc3O)n2-c2ccccc2)sc2c1CCCC2	none
COc1ccc(Nc2nc(N)nc(CSc3n[nH]c(-c4ccccc4)n3)n2)cc1	TNAP inh noacc 81
Cc1ccc(C(=O)NC2CCS(=O)(=O)C2)cc1S(=O)(=O)N1CCCCCC1 (stereo not given)	none
O=C(O)c1ccc(COc2ccccc2/C=C2\NC(=O)N(Cc3ccccc3)C2=O)cc1	none
CC(C)c1ccc(/C=C2\NC(=S)N(Cc3cccnc3)C2=O)cc1	none
O=C(Cn1cnc2ccccc21)N/N=C/c1cccc([N+](=O)[O-])c1	none
Cc1ccc(C(=C2C3C=CC2C2C(=O)NC(=O)C32)c2ccc(C)cc2)cc1 (stereo not given)	WT yeast gro inh 82.8
Cc1noc(C)c1C(=O)NCCCN1CCCC1=O	none
O=C(Nc1nc2c(s1)CCCC2)c1cccnc1	none
CCOc1ccccc1NS(=O)(=O)c1cn(C)nc1C	none
N#C/C(=C\c1ccc(O)c(O)c1)C(=O)N1CCCC1	TNAP inh noacc 73
O=C(NCc1ccccc1)c1cccc(COc2cccc(Cl)c2)c1	WT yeast gro inh 67
CCCC(=O)OC1CCS(=O)(=O)c2sccc21 (stereo not given)	none
O=C(NCc1ccc2c(c1)OCO2)c1ccc(COc2cccc(Cl)c2)o1	WT yeast gro inh 69
CN(c1ccccc1)S(=O)(=O)c1cccc(C(=O)NCCc2ccc(O)c(O)c2)c1	TNAP inh noacc 51
COc1ccccc1/C=N/NC(=O)CCn1cnc2ccccc21	none
CCOC1(OCC)C(c2ccc(N)cc2)C(C#N)(C#N)C1(OCC)OCC (stereo not given)	none
CC1CCC(C(C)C)C(OC(=O)Cn2c(-c3ccc(Br)cc3)[n+](C)c3ccccc32)C1 (stereo not given)	WT yeast gro inh 65.9!
CN1CCN(c2ccc(-c3ccnn3C(=O)Nc3cccc(C(F)(F)F)c3)cc2)CC1	WT yeast gro inh 68
CCN1/C(=C/c2ccc3cccc(C)c3[n+]2CC)Sc2ccccc21	WT yeast gro inh 62
O=C(Nc1nc(COc2ccccc2)cs1)C12CC3CC(CC(C3)C1)C2	WT yeast gro inh 59
Cc1nn(C(C)(C)C)c(OC(=O)C2CCCC2)c1S(=O)(=O)c1ccccc1	none
Cc1ccc(C(=O)Cn2c(C(=O)/C=C/c3ccccc3)nc3ccccc32)cc1	none
COc1cc(C(=O)NCc2nnc(SCC(=O)N3CCOCC3)o2)cc(OC)c1OC	none
COCCCNCCCOc1ccc(C(C)(C)c2ccccc2)cc1	none
CCCCNC(=S)N1CCn2cccc2C1c1ccc(F)cc1 (stereo not given)	WT yeast gro inh 61
O=C(Nc1ccc(Cl)c(Cl)c1)N1CCSCC1	none
CN=C1S/C(=C\c2cc(C)n(-c3ccccc3F)c2C)C(=O)N1C	WT yeast gro inh 73
COC(=O)c1ccc(CSc2nc3ccccc3c(=O)n2CC(C)C)o1	WT yeast gro inh 58
O=C(OCn1ncc(Br)c(Br)c1=O)c1ccc(F)cc1	WT yeast gro inh 87
COc1ccc(NC(=S)Nc2ccc(OCc3ccccc3)cc2)c(OC)c1	WT yeast gro inh 67.4
COc1ccc(-c2nn(-c3ccccc3)cc2CO)cc1	none
CCOC(=O)N1CCN(S(=O)(=O)c2ccc(OCC)c(C)c2)CC1	none
c1ccc(-c2cc(CSc3nc4ccccc4[nH]3)on2)cc1	none
CC(C)(C)c1ccc(OC(=O)c2ccc3nsnc3c2)cc1	WT yeast gro inh 73
CCC(C)NC(=O)NC(=O)N(C1CCCCC1)S(C)(=O)=O (stereo not given)	none
CCCOc1ccc(CSCCNC(=S)Nc2ccccc2)cc1	WT yeast gro inh 67
CC(NC(=O)C1CCN(S(=O)(=O)c2cnc[nH]2)CC1)c1ccccc1 (stereo not given)	none
